In assay [1] the test system is P388. The experiment in a line: Antitumor activity against mouse P388 cells allografted in mouse assessed as increase in survival time at 50 mg/kg, po q4d administered on days 5, 9 and 13 relative to control. In kind it is functional. An outline of the steps:
(§1)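 P388 leukemia cells were injected ip into mice on day 0, and the tumor was allowed to advance before dosing on days 5, 9 and 13. Read-out is the survival time of treated relative to control mice (T/C, %), with ≥125% required for activity. Each value comes from a single test.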

Assay [2] is described as follows: Binding affinity to DNA (unknown origin) assessed as DNA interaction by measuring change in melting temperature. In a few lines:
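Thermal denaturation (melting temperature) shift of DNA in solution, read as ΔTm in °C. Buffer was 0.010 M phosphate, pH 7.0, with 10^-5 M EDTA plus 5% Me2SO to solubilize the compounds. Other steps followed a previously described method.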

Assay [3] deals with L1210. The assay is described as follows: Inhibition of DNA synthesis in mouse L1210 cells assessed as inhibition of [3H]thymidine incorporation. In kind it is functional. To be noted: read-out: ED50 (the source's name). In a few lines: (§2)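 L1210 leukemia cells in culture. Incorporation of [3H]thymidine (DNA) or [3H]uridine (RNA) was measured, and the dose giving 50% inhibition (ED50) was reported. Follows a previously described procedure, with 1% Me2SO added for some compounds.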
For orientation: Dividing cells build labelled thymidine or BrdU into new DNA.

Assay [4] relates to L1210. The experiment in a line: Inhibition of RNA synthesis in mouse L1210 cells assessed as inhibition of [3H]uridine incorporation. The settings on record: read-out: ED50 (the source's name). In kind it is functional. An outline of the steps: as §2
In assay [5] the test system is P388. The assay is described as follows: Antitumor activity against mouse P388 cells allografted in mouse assessed as increase in survival time at 0.78 mg/kg, po qd administered from day 1 to day 9 relative to control. In kind it is functional.
The test system of assay [6] is P388. The assay is described as follows: Antitumor activity against mouse P388 cells allografted in mouse assessed as increase in survival time at 2 mg/kg, po q4d administered on days 5, 9 and 13 relative to control. In kind it is functional. An outline of the steps: as §1
For assay [7], the system named is P388. The experiment in a line: Antitumor activity against mouse P388 cells allografted in mouse assessed as increase in survival time at 1 mg/kg, po q4d administered on days 5, 9 and 13 relative to control. In kind it is functional. An outline of the steps:
as §1

In assay [8] the test system is P388. The assay is described as follows: Antitumor activity against mouse P388 cells allografted in mouse assessed as increase in survival time at 200 mg/kg, po q4d administered on days 5, 9 and 13 relative to control. In kind it is functional. In a few lines: as §1
The subject of assay [9] is P388. The assay is described as follows: Antitumor activity against mouse P388 cells allografted in mouse assessed as increase in survival time at 6.25 mg/kg, po qd administered from day 1 to day 9 relative to control. In kind it is functional.

pEC50: −log10 of the molar value.

In general, T/C refers to the result in the treated group divided by that in the control group, in per cent. The term ΔTm denotes the shift of the melting midpoint relative to a reference.

On to `COc1cccc2c1C(=O)c1c(O)c3c(c(O)c1C2=O)C[C@@](O)(C(C)=O)C[C@@H]3OCCN.Cl`, for which the T/C with P388 [1] is given as 112%. Also, the ΔTm in assay [2] is 8.2 °C. For the same molecule, the pEC50 with L1210 [3] is 5.70; in the assay on L1210 [4], 6.00.
Regarding `COc1cccc2c1C(=O)c1c(O)c3c(c(O)c1C2=O)C[C@@](O)(C(C)=O)C[C@@H]3O[C@H]1C[C@H](N)[C@H](O)[C@H](C)O1.Cl` [DAUNORUBICIN HYDROCHLORIDE], the T/C in the assay on P388 [5] is 160%; with P388 [6] it was 133%. Moreover, the ΔTm in [2] was determined as 11.2 °C. Further, the pEC50 in the assay on L1210 [3] is 6.40; in the assay with L1210 [4], 6.52.
For `COc1cccc2c1C(=O)c1c(O)c3c(c(O)c1C2=O)C[C@@](O)(C(=O)CO)C[C@@H]3O[C@H]1C[C@H](N)[C@H](O)[C@H](C)O1` [DOXORUBICIN], the T/C with P388 [5] was found to be 197%; in the assay on P388 [7] it was 130%. Moreover, in assay [2], the ΔTm came to 13.6 °C. In addition, the values for the pEC50 in the assay with L1210 [3] and with L1210 [4] were 5.70 and 6.15, respectively.
With `COc1cccc2c1C(=O)c1c(O)c3c(c(O)c1C2=O)C[C@@](O)(C(C)=O)C[C@@H]3SCCN.Cl`, the T/C in the assay on P388 [8] was 109%. In addition, the ΔTm in [2] turned out to be 6.3 °C. Further, the pEC50 is 5.22 in the assay on L1210 [3] and 5.40 in the assay with L1210 [4].
`COc1cccc2c1C(=O)c1c(O)c3c(c(O)c1C2=O)C[C@@](O)(C(C)=O)C[C@@H]3OC(=O)CCN.Cl`: the T/C in the assay with P388 [9] came out at 126%; in the assay with P388 [1] it was 116%. In addition, in [2], the ΔTm was 1 °C. Further, the results for the pEC50 in the assay with L1210 [3] and in the assay on L1210 [4] were 5.10 and 5.22, respectively.

(Values after ChEMBL document CHEMBL3244343, “7-(Aminoethyl) ether and thioether of daunomycinone” (1979).)
